Inhibition in vivo and IC50 data for 64 compounds are collected here from ChEMBL document CHEMBL1146721, “Discovery and structure-activity relationship of coumarin derivatives as TNF-alpha inhibitors” (Bioorg Med Chem Lett, 2004).

One assay deals with Rattus norvegicus. Nature of the assay: Tested in vivo for inhibition of serum tumor necrosis factor alpha production in rats at 100 ug/kg subcutaneous dose. In kind it is functional. Particulars: sc. The method in brief:
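LPS (E. coli B055/B5, 0.1 mg/kg) challenge given […] subcutaneous test compound, usually in 20% EtOH/80% PEG400; pyridine-containing compounds were given in saline as HCl salts formed in situ. Serum TNF-α was measured by ELISA 90 min later. Percent inhibition was calculated against an untreated control.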
As for `C[C@@H]1C[C@H]2[C@@H]3CCC4=CC(=O)C=C[C@]4(C)[C@@]3(F)[C@@H](O)C[C@]2(C)[C@@]1(O)C(=O)CO` [DEXAMETHASONE], testing at 0.1 mg/kg gave an inhibition in vivo of 99%.

Another assay has as its system Rattus norvegicus. Nature of the assay: Tested in vivo for inhibition of serum tumor necrosis factor alpha production in rats at 100 mg/kg subcutaneous dose. In kind it is functional. Particulars: sc. The procedure, abridged: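 LPS (E. coli B055/B5, 0.1 mg/kg) challenge given […] sc compound, usually in 20% EtOH/80% PEG400; pyridine-containing compounds given in saline as in situ HCl salts. Serum TNF-α measured by ELISA 90 min later. Percent inhibition at 100 mg/kg calculated against an untreated control.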
For the compound `Cc1c(Cc2cccnc2)c(=O)oc2cc(OC(=O)N(C)C)ccc12`, 100 mg/kg produced 86% inhibition in vivo. The same measure, in the same setting: then `Cc1c(Cc2ccc(F)cc2)c(=O)oc2cc(OC(=O)N(C)C)ccc12`, with 42%. Regarding `Cc1c(Cc2ccccc2)c(=O)oc2cc(OC(=O)N(C)C)c(Cl)cc12`, the inhibition in vivo – broadly, the relative decrease from the control value, in per cent – at 100 mg/kg was 57%. `Cc1c(Cc2cccnc2)c(=O)oc2cc(OC(=O)N(C)C)c(Cl)cc12` had an inhibition in vivo at 100 mg/kg of 86%.

Another assay relates to PBMC. Nature of the assay: In vitro inhibition of tumor necrosis factor alpha production in LPS-challenged human peripheral blood mononuclear cells. In kind it is functional, cell-based.
Settings: not given
The method in brief: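 Human PBMC at 5 × 10⁵ cells/mL in RPMI1640 with 5% heat-inactivated FCS and antibiotics, pretreated with compound in DMSO for 60 min at 37 °C. Then stimulated with Salmonella minnesota R595 LPS (final 100 ng/mL) and cultured overnight. Supernatant TNF-α measured by human TNF-α ELISA; IC50 derived.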
On to `Cc1c(Cc2ccccc2)c(=O)oc2c(C)c(OC(=O)N(C)C)ccc12`, for which the IC50 (usually the point on the concentration scale where inhibition reaches its midpoint) was determined as 10.3 µM. That is a double-digit micromolar value. With `Cc1c(Cc2ccccc2)c(=O)oc2cc(OC(=O)N(C)C)c(I)cc12`, the IC50 is 0.06 µM.

The compound `CN(C)C(=O)Oc1ccc2c(CC(O)c3ccc(C#N)cc3)c(Cc3ccccc3)c(=O)oc2c1` (stereo not drawn) showed an IC50 of 28.3 µM. Compared with the last compound, the IC50 is about 470-fold higher. `Cc1c(Cc2cccnc2)c(=O)oc2cc(OC(=O)N(C)C)ccc12`: the IC50 is 2.7 µM. Compound `Cc1c(-c2ccc(N)cc2)c(=O)oc2cc(OC(=O)N(C)C)ccc12` had an IC50 of 5.2 µM. On the same count and under the same terms, then `CN(C)C(=O)Oc1ccc2c(-c3ccc(F)cc3)c(Cc3ccccc3)c(=O)oc2c1`, with 41.7 µM; and `Cc1c(Cc2ccccc2)c(=O)oc2cc(OC(=O)N(C)C)c(C#N)cc12`, with 0.85 µM. Compound `CN(C)C(=O)Oc1ccc2cc(Cc3ccccc3)c(=O)oc2c1` gave an IC50 above 50 µM. Compound `CCc1c(Cc2ccccc2)c(=O)oc2cc(OC(=O)N(C)C)ccc12` had an IC50 of 1.7 µM.

Turning to `C=CCCC(O)Cc1c(Cc2ccccc2)c(=O)oc2cc(OC(=O)N(C)C)ccc12` (stereo not drawn), the midpoint of inhibition, the IC50, lay at 48.4 µM. In turn, `Cc1c(Cc2ccccc2)c(=O)oc2cc(OC(=O)N(C)C)c(C(=O)O)cc12` showed an IC50 above 50 µM. On the same count and under the same terms, next, `CCOC(=O)CC(=O)Nc1cccc(Cc2c(C)c3cc(Cl)c(OC(=O)N(C)C)cc3oc2=O)c1`: 0.05 µM. Still for that read-out and setting: next, `CN(C)C(=O)Oc1ccc2c(CCO)c(Cc3ccccc3)c(=O)oc2c1`: 2.1 µM. For the compound `CN(C)C(=O)Oc1ccc2c(CCc3ccccc3)c(Cc3ccccc3)c(=O)oc2c1`, the IC50 is above 50 µM. The compound `COC(=O)c1ccc(-c2c(C)c3ccc(OC(=O)N(C)C)cc3oc2=O)cc1` registered an IC50 of at least 50 µM. In turn, `CN(C)C(=O)Oc1ccc2c(C(F)(F)F)c(Cc3ccc(F)cc3)c(=O)oc2c1` registered a concentration for half-maximal inhibition (IC50) above 50 µM. `COc1cc2c(C)c(Cc3ccccc3)c(=O)oc2cc1OC(=O)N(C)C` displayed a half-inhibitory concentration (IC50) of 0.58 µM. This counts as sub-micromolar. On the same count and under the same terms, next, `Cc1c(CCc2ccccc2)c(=O)oc2cc(OC(=O)N(C)C)ccc12`: above 50 µM. As to `CN(C)C(=O)Oc1ccc2c(CC(O)c3nccs3)c(Cc3ccccc3)c(=O)oc2c1` (stereo not drawn), the 50% inhibitory concentration (IC50) worked out at 16.5 µM. Regarding `Cc1c(Cc2ccccc2)c(=O)oc2cc(OC(=O)N(C)C)c([N+](=O)[O-])cc12`, it took 0.12 µM to reach half-maximal inhibition (IC50). `CCCCCc1c(C)c2ccc(OC(=O)N(C)C)cc2oc1=O`: the IC50 was 22.8 µM. Same read-out and setting: then `COc1cc(OC(=O)N(C)C)cc2oc(=O)c(Cc3ccccc3)c(C)c12`, with above 50 µM; and `Cc1c(Cc2ccccc2)c(=O)oc2cc(OC(=O)N(C)C)c(C=O)cc12`, with 9.8 µM. The compound `Cc1c(CN2CCOCC2)c(=O)oc2cc(OC(=O)N(C)C)ccc12` displayed a half-maximal inhibitory concentration (IC50) above 50 µM. In the case of `Cc1cc(=O)oc2cc(OC(=O)N(C)C)ccc12`, the IC50 is above 50 µM.

The compound `Cc1c(CN2CCCCC2)c(=O)oc2cc(OC(=O)N(C)C)ccc12` had a half-inhibitory concentration (IC50) above 50 µM. Turning to `CCc1cc2c(C)c(Cc3ccccc3)c(=O)oc2cc1OC(=O)N(C)C`, the IC50 came to 4.6 µM.

For `CN(C)C(=O)Oc1ccc2c(C(=O)O)c(Cc3ccccc3)c(=O)oc2c1`, the IC50 is above 50 µM. `Cc1c(CC2CCCCC2)c(=O)oc2cc(OC(=O)N(C)C)ccc12` displayed an IC50 of 7.2 µM.

With `Cc1c(Cc2ccccn2)c(=O)oc2cc(OC(=O)N(C)C)ccc12`, 6.5 µM corresponded to half-maximal inhibition (IC50). `CN(C)C(=O)Oc1ccc2c(CC(O)C3CCCCC3)c(Cc3ccccc3)c(=O)oc2c1` (stereo not drawn) yielded a 50% inhibitory concentration (IC50) above 50 µM.

Consider `Cc1c(-c2cccc(C(F)(F)F)c2)c(=O)oc2cc(OC(=O)N(C)C)ccc12`, for which the IC50 is above 50 µM. As to `CN(C)C(=O)Oc1ccc2c(-c3ccncc3)c(Cc3ccccc3)c(=O)oc2c1`, half-maximal inhibition (IC50) required 4.9 µM.

`Cc1c(Cc2ccc(F)cc2)c(=O)oc2cc(OC(=O)N(C)C)ccc12`: the half-maximal inhibitory concentration (IC50) amounted to 0.32 µM.

`CN(C)C(=O)Oc1ccc2c(-c3ccccc3F)c(Cc3ccccc3)c(=O)oc2c1` yielded a concentration for half-maximal inhibition (IC50) of 4.9 µM. Compound `CN(C)C(=O)Oc1ccc2c(-c3ccccc3)c(Cc3ccc(F)cc3)c(=O)oc2c1` came in with a half-inhibitory concentration (IC50) of 1.7 µM. The compound `Cc1c(-c2ccc(C(F)(F)F)cc2)c(=O)oc2cc(OC(=O)N(C)C)ccc12` yielded an IC50 above 50 µM. On the same count and under the same terms, next, `Cc1c(C)c2ccc(OC(=O)N(C)C)cc2oc1=O`: at least 50 µM; `COc1ccccc1-c1c(C)c2ccc(OC(=O)N(C)C)cc2oc1=O`: 7.5 µM; `COC(=O)c1cccc(-c2c(C)c3ccc(OC(=O)N(C)C)cc3oc2=O)c1`: 1.7 µM.

`Cc1c(Cc2ccccc2)c(=O)oc2cc(OC(=O)N(C)C)c(C(C)C)cc12` returned a half-maximal inhibitory concentration (IC50) of 40.1 µM. Consider `Cc1cc2c(C)c(Cc3ccccc3)c(=O)oc2cc1OC(=O)N(C)C`, for which the IC50 is 0.4 µM. `CCCCCCc1c(C)c2ccc(OC(=O)N(C)C)cc2oc1=O` showed a half-inhibitory concentration (IC50) of 25.4 µM. `CCCCc1c(C)c2ccc(OC(=O)N(C)C)cc2oc1=O` yielded a half-inhibitory concentration (IC50) of 24.7 µM. This IC50 and that of the compound before are within 1.5-fold of each other. Compound `Cc1c(-c2ccccc2)c(=O)oc2cc(OC(=O)N(C)C)ccc12` registered a concentration for half-maximal inhibition (IC50) above 50 µM. Take `Cc1c(Cc2ccccc2)c(=O)oc2cc(OC(=O)N(C)C)c(Cl)cc12`: inhibition was half-maximal at 0.09 µM (IC50).

`CCCc1c(Cc2ccccc2)c(=O)oc2cc(OC(=O)N(C)C)ccc12` returned an IC50 of 0.78 µM. Compound `CN(C)C(=O)Oc1ccc2c(-c3ccccn3)c(Cc3ccccc3)c(=O)oc2c1` yielded an IC50 of 18.7 µM. `COc1cccc(-c2c(C)c3ccc(OC(=O)N(C)C)cc3oc2=O)c1` yielded an IC50 of 3.2 µM. `Cc1c(Cc2ccccc2)c(=O)oc2cc(OC(=O)N(C)C)cc(F)c12`: the concentration for half-maximal inhibition (IC50) amounted to 0.44 µM. In the case of `CC(=O)Nc1cccc(Cc2c(C)c3cc(Cl)c(OC(=O)N(C)C)cc3oc2=O)c1`, the IC50 was determined as 0.31 µM. `Cc1c(-c2cccc(N)c2)c(=O)oc2cc(OC(=O)N(C)C)ccc12` yielded a half-inhibitory concentration (IC50) of 2.7 µM. As for `Cc1c(Cc2ccncc2)c(=O)oc2cc(OC(=O)N(C)C)c(Cl)cc12`, the half-maximal inhibitory concentration (IC50) is 0.13 µM. Regarding `CN(C)C(=O)Oc1ccc2c(-c3ccc(C(F)(F)F)cc3)c(Cc3ccccc3)c(=O)oc2c1`, the concentration for half-maximal inhibition (IC50) is above 50 µM. On to `CN(C)C(=O)Oc1ccc2c(-c3cccc(C(F)(F)F)c3)c(Cc3ccccc3)c(=O)oc2c1`, for which the IC50 is above 50 µM. Compound `Cc1c(Cc2ccccc2)c(=O)oc2cc(OC(=O)N(C)C)ccc12` had a concentration for half-maximal inhibition (IC50) of 1.8 µM. In other words, the single-digit micromolar range.

On to `Cc1c(Cc2cccnc2)c(=O)oc2cc(OC(=O)N(C)C)c(Cl)cc12`, for which the IC50 amounted to 0.45 µM. `Cc1c(-c2ccccc2N)c(=O)oc2cc(OC(=O)N(C)C)ccc12`: inhibition was half-maximal at 2.1 µM (IC50). For the compound `Cc1c(Cc2ccncc2)c(=O)oc2cc(OC(=O)N(C)C)ccc12`, the 50% inhibitory concentration (IC50) stood at 1.3 µM. In turn, `Cc1c(Cc2ccccc2)c(=O)oc2cc(OC(=O)N(C)C)c(Br)cc12` had a concentration for half-maximal inhibition (IC50) of 0.06 µM. In turn, `Cc1c(-c2ccccc2C(F)(F)F)c(=O)oc2cc(OC(=O)N(C)C)ccc12` returned an IC50 of at least 50 µM.

The compound `COc1ccc(-c2c(C)c3ccc(OC(=O)N(C)C)cc3oc2=O)cc1` returned a half-maximal inhibitory concentration (IC50) of 5.6 µM. In other words, the single-digit micromolar range.

With `CCCc1c(Cc2ccc(F)cc2)c(=O)oc2cc(OC(=O)N(C)C)ccc12`, the half-inhibitory concentration (IC50) was determined as 1.2 µM.
